Active and inactive are the calls of the source. The rule behind the calls is not given here.
What was measured:
[1] = Solubility of compound in water; format: physicochemical; conditions: buffer
[2] = Kinetic Solubility of compound; format: physicochemical
[3] = Induction of H2S generation assessed as Cmax Induction of H2S generation assessed as Cmax at 150 uM incubated at 37 degC and pH 7.4 by fluorescence spectrophotometry; format: functional
Method in brief: (§1)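 Donor at 150 µM final, mixed with 200 µM sulfonyl-azide fluorescent probe in buffer/acetonitrile (1:9) at set pH. Cuvette held in a water bath at 22 °C or 37 °C, with fluorescence read three times at intervals. H2S was quantified from a Na2S standard curve (0–200 µM, probe 200 µM).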

[4] = Induction of H2S generation assessed as Cmax Induction of H2S generation assessed as Cmax at 150 uM incubated at 37 degC and pH 8 by fluorescence spectrophotometry; format: functional; method in brief: as §1
[5] = Induction of H2S generation assessed as Cmax at 150 uM incubated at 37 degC and pH 5 by fluorescence spectrophotometry; format: functional; method in brief: as §1
[6] = Induction of H2S generation assessed as Cmax at 150 uM incubated at 37 degC and pH 1.2 by fluorescence spectrophotometry; format: functional; method in brief: as §1
[7] = Induction of H2S generation assessed as Cmax at 150 uM incubated at 22 degC and pH 7.4 by fluorescence spectrophotometry; format: functional; method in brief: as §1
[8] = Induction of H2S generation assessed as Cmax at 150 uM incubated at 22 degC and pH 8 by fluorescence spectrophotometry; format: functional; method in brief: as §1
[9] = Induction of H2S generation assessed as Cmax at 150 uM incubated at 22 degC and pH 1.2 by fluorescence spectrophotometry; format: functional; method in brief: as §1
HeLa = test: Cytotoxicity in human HeLa cells assessed as growth inhibition incubated for 24 hrs by MTT assay; format: functional, cell-based
Method in brief: (§2)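 Cells were grown in RPMI 1640 with 10% FBS at 37 °C and 10% CO2, seeded at 6×10^3 cells/well. Exposure was 24 h, with viability by MTT, in triplicate cultures. IC50 was reported as mean ± SD.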

A549 = test: Cytotoxicity in human A549 cells assessed as growth inhibition incubated for 24 hrs by MTT assay; format: functional, cell-based; conditions: A549, 24 h; method in brief: as §2
HepG2 = test: Cytotoxicity in human HePG2 cells assessed as growth inhibition incubated for 24 hrs by MTT assay; format: functional, cell-based; conditions: HepG2, 24 h; method in brief: as §2
MCF7 = test: Cytotoxicity in human MCF-7 cells assessed as growth inhibition incubated for 24 hrs by MTT assay; format: functional, cell-based; conditions: MCF7, 24 h; method in brief: as §2
HT-29 = test: Cytotoxicity in human HT-29 cells assessed as growth inhibition incubated for 24 hrs by MTT assay; format: functional, cell-based; conditions: HT-29, 24 h; method in brief: as §2
WI-38 = test: Cytotoxicity in human W138 cells assessed as growth inhibition incubated for 24 hrs by MTT assay; format: cell-based; conditions: WI-38, 24 h; method in brief: as §2
RAW264.7 [10] = test: Anti-inflammatory activity in mouse RAW264.7 cells assessed as inhibition of LPS-induced IL-10 production at 20 uM preincubated for 4 hr followed by LPS addition and measured after 24 hrs; format: functional, cell-based
Method in brief: (§3)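 RAW264.7 cells given LPS 1 µg/mL with compound for 24 h, then lysed in RIPA and centrifuged. Protein was set to 0.1 mg/mL by BCA and mouse cytokine levels measured by sandwich ELISA kit. Four parallel groups, mean ± SD.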

RAW264.7 [11] = test: Anti-inflammatory activity in mouse RAW264.7 cells assessed as inhibition of LPS-induced TNFalpha production at 20 uM preincubated for 4 hr followed by LPS addition and measured after 24 hrs relative to control; format: functional, cell-based; method in brief: as §3
[12] = Cytotoxicity against mouse RAW264.7 cells assessed as cell viability at 20 to 100 microM after 24 hrs by MTT assay; format: cell-based; conditions: dose 20-100 µM, read-out: Activity
Method in brief: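 RAW264.7 macrophages in high-glucose DMEM with 10% heat-inactivated FBS, 37 °C, 5% CO2. LPS 1 µg/mL with or without compound (20 and 100 µM) for 24 h. Then MTT 4 h, formazan dissolved in DMSO, A570, expressed as % of control.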

RAW264.7 [13] = test: Anti-inflammatory activity in mouse RAW264.7 cells assessed as inhibition of LPS-induced NO production preincubated for 4 hr followed by LPS addition and measured after 24 hrs relative to control; format: functional, cell-based; conditions: dose 100.0 µM, time 28.0 hrs
Method in brief: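 RAW264.7 cells exposed to LPS 1 µg/mL with compound (20 and 100 µM) for 24 h. Nitrite in medium measured by Griess reagent, […], against a sodium nitrite standard curve (0–100 µM). Four parallel groups, mean ± SD.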

[14] = Cytotoxicity against rat H9C2 cells assessed as cell viability at 100 uM measured after 24 hrs by MTT assay; format: cell-based; conditions: read-out: Activity
[15] = Induction of H2S generation assessed as half life at 150 uM incubated at 22 degC and pH 1.2 by fluorescence spectrophotometry; format: functional; method in brief: as §1
[16] = Induction of H2S generation assessed as half life at 150 uM incubated at 22 degC and pH 5 by fluorescence spectrophotometry; format: functional; method in brief: as §1
[17] = Induction of H2S generation assessed as half life at 150 uM incubated at 22 degC and pH 7.4 by fluorescence spectrophotometry; format: functional; method in brief: as §1
[18] = Induction of H2S generation assessed as half life at 150 uM incubated at 22 degC and pH 8 by fluorescence spectrophotometry; format: functional; method in brief: as §1
[19] = Induction of H2S generation assessed as half life at 150 uM incubated at 37 degC and pH 1.2 by fluorescence spectrophotometry; format: functional; method in brief: as §1
[20] = Induction of H2S generation assessed as half life at 150 uM incubated at 37 degC and pH 5 by fluorescence spectrophotometry; format: functional; method in brief: as §1
[21] = Induction of H2S generation assessed as half life at 150 uM incubated at 37 degC and pH 7.4 by fluorescence spectrophotometry; format: functional; method in brief: as §1
[22] = Induction of H2S generation assessed as half life at 150 uM incubated at 37 degC and pH 8 by fluorescence spectrophotometry; format: functional; method in brief: as §1
[23] = Induction of H2S generation assessed as Cmax at 150 uM incubated at 22 degC and pH 5 by fluorescence spectrophotometry; format: functional; method in brief: as §1

Compound	Cmax [3]	Cmax [4]	Cmax [5]	Cmax [6]	Cmax [7]	Cmax [8]	Cmax [9]	IC50 (HeLa)	IC50 (A549)	IC50 (HepG2)	IC50 (MCF7)	IC50 (HT-29)	IC50 (WI-38)	T1/2 [15]	T1/2 [16]	T1/2 [17]	T1/2 [18]	T1/2 [19]	T1/2 [20]	T1/2 [21]	further results
O=C([O-])CNP([O-])(=S)c1ccccc1.[Li+].[Li+] (stereo not drawn)	102 µM	101 µM	103 µM	103 µM	99.5 µM	99.4 µM	101 µM	913 µM	378 µM	771 µM	876 µM	912 µM	508 µM	2.94 min	3.19 min	4.93 min	6.44 min	2.17 min	2.41 min	3.66 min	solubility [1]: Soluble; Kinetic_solubility [2]: Soluble; Activity (RAW264.7 [10]): Active; Activity (RAW264.7 [11]): Active; viability at 24 h [12]: 70%; Activity (RAW264.7 [13]): Dose-dependent effect; viability at 24 h, 100 µM [14]: > 90%; T1/2 [22]: 5.57 min
CC(C)[C@H](NP(O)(=S)c1ccccc1)C(=O)O (stereo partly drawn)	125 µM	124 µM	126 µM	125 µM	122 µM	122 µM	121 µM	809 µM	294 µM	690 µM	542 µM	602 µM	546 µM	2.13 min	2.42 min	3.11 min	4.42 min	1.55 min	2.25 min	2.84 min	Cmax [23]: 122 µM; T1/2 [22]: 3.62 min
CSCC[C@H](NP(O)(=S)c1ccccc1)C(=O)O (stereo partly drawn)	120 µM	118 µM	120 µM	120 µM	112 µM	113 µM	114 µM	919 µM	309 µM	286 µM	671 µM	826 µM	546 µM	2.68 min	3.64 min	3.32 min	4.26 min	2.2 min	2.44 min	2.83 min	Cmax [23]: 113 µM; T1/2 [22]: 3.55 min
S=P1(c2ccccc2)NCCO1 (stereo not drawn)	31.1 µM	35.4 µM	37 µM	35.6 µM	29.9 µM	29.7 µM	30 µM	930 µM	622 µM	775 µM	798 µM	539 µM	759 µM	33.8 min	32.7 min	31.9 min	31.3 min	31.9 min	32.6 min	32.2 min	Cmax [23]: 29.9 µM; T1/2 [22]: 33.6 min
S=P1(c2ccccc2)OCCCO1	27.2 µM	35.7 µM	37.4 µM	38.4 µM	24.4 µM	25.7 µM	24.8 µM	1280 µM	569 µM	612 µM	853 µM	991 µM	653 µM	33.5 min	35.8 min	34.6 min	33 min	34.2 min	34.7 min	33 min	Cmax [23]: 25.7 µM; T1/2 [22]: 35.8 min
O=C(O)[C@H](Cc1ccccc1)NP(O)(=S)c1ccccc1 (stereo partly drawn)	128 µM	127 µM	129 µM	129 µM	122 µM	120 µM	122 µM	712 µM	237 µM	671 µM	663 µM	542 µM	690 µM	2.37 min	2.71 min	3.54 min	4.58 min	1.53 min	2.33 min	2.61 min	Cmax [23]: 121 µM; T1/2 [22]: 4.7 min

Source: ChEMBL document CHEMBL4665656, “Toxicity, bioactivity, release of HS in vivo and pharmaco-kinetics of HS-donors with thiophosphamide structure” (Eur J Med Chem, 2019)
